Results as given in ChEMBL document CHEMBL5150070, “Tricyclic SpiroLactams Kill Mycobacteria In Vitro and In Vivo by Inhibiting Type II NADH Dehydrogenases” (J Med Chem, 2022).

What was measured:
[1] = system: Mycobacterium tuberculosis; test: Bactericidal activity against Non-replicating Mycobacterium tuberculosis ss18b-lux model assessed as decrease in luminescence at 10 to 10000 nM; assay type: functional, organism-based; conditions: dose 10-10000 nM, TDE = time-dependent effect
Procedure, shortened: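 Non-replicating streptomycin-starved 18b-lux (14-day starvation) diluted to OD600 0.15 in white 96-well plates with compound and incubated at 37°C. Luminescence read on days 1, 2, 5 and 7 and expressed relative to no-antibiotic controls (n ≥ 3).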

[2] = system: Mycobacterium tuberculosis; test: Bactericidal activity against Non-replicating Mycobacterium tuberculosis ss18b-lux assessed as decrease in colony forming unit measured at 0.6 uM after 1 weeks; assay type: functional
Procedure, shortened: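 Streptomycin-dependent 18b-lux starved of streptomycin for 14 days (OD600 reset to 0.2 on days 7 and 13) to become non-replicating. Diluted to OD600 0.15 on dispensed compound and held at 37°C. On day 7, active wells plated on 7H11-OADC with 50 µg/mL streptomycin and incubated up to 8 weeks for cfu.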

[3] = system: Mycobacterium tuberculosis; test: Antimycobacterial activity against Mycobacterium tuberculosis H37Rv infected in human A-THP1 macrophages assessed as viability of infected macrophages incubated for 96 hrs by fluorescence microplate assay; assay type: functional, organism-based
Procedure, shortened: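 THP-1 cells differentiated with 50 ng/mL PMA for 72 h, infected with log-phase H37Rv (MOI 10, 2 h), and extracellular bacteria killed with 50 µg/mL amikacin for 1 h. Cells detached and seeded at 5×10⁵/mL in RPMI-10% FBS with PMA onto pre-dispensed compound, 96 h at 37°C, 5% CO₂. Macrophage viability by 0.05% resazurin fluorescence.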

Structure (SMILES): CO[C@H]1/C=C/O[C@@]2(C)Oc3c(C)c(O)c4c(O)c(c(/C=N/N5CCN(C)CC5)c(O)c4c3C2=O)NC(=O)/C(C)=C\C=C\[C@H](C)[C@H](O)[C@@H](C)[C@@H](O)[C@@H](C)[C@H](OC(C)=O)[C@@H]1C [RIFAMPIN]
- Activity [1]: Tde
- Activity [2]: 1 log10CFU
- IC50 [3]: 91 nM
